Results pooled from the literature.

Compound	species	matrix	route	dose	setting	half-life
Cc1ncc(C)n2nc(/C=C/c3nc(N4CCCC4)cc(N4CCOCC4)n3)nc12	male Sprague-Dawley rat	plasma	intravenous	0.1 mg/kg	–	4.6 h
Cn1cnc(Cn2c(=O)[nH]/c(=N\c3cc4cn(C)nc4cc3Cl)n(Cc3cc(F)c(F)cc3F)c2=O)n1	male Sprague-Dawley rat	plasma	intravenous	5 mg/kg	–	3.29 h
CC(C)C[C@@H]1NC(=O)[C@H](CC(=O)O)NC(=O)[C@H](Cc2ccccc2)NC(=O)[C@H](Cc2c[nH]cn2)NC(=O)[C@H]([C@@H](C)O)NC(=O)[C@H](Cc2ccccc2)NC(=O)[C@@H](NC(=O)[C@H](C)NC(=O)COCCOCCNC(=O)COCCOCCNC(=O)CC[C@H](NC(=O)CCCCCCCCCCCCCCCCC(=O)O)C(=O)O)CSSC[C@@H](C(=O)O)NC(=O)[C@H](Cc2ccccc2)NC(=O)[C@@H]2CCCN2C(=O)[C@H](Cc2c[nH]c3ccccc23)NC(=O)[C@H](CC(C)C)NC1=O	male Sprague-Dawley rat	plasma	intravenous	–	–	4.17 h
COC(=O)C(NC(=O)c1cn(CCCCCF)c2ccccc12)C(C)(C)C (stereo not shown)	male Sprague-Dawley rat	plasma	subcutaneous	50 µg/kg	–	6.89 h
CCCC[C@@H]1NC(=O)[C@H](Cc2ccc(O)cc2)NC(=O)[C@@H]2CCCN2C(=O)[C@H](CC(=O)O)NC(=O)[C@H](C)NC(=O)[C@H](Cc2ccccc2)NC(=O)[C@@H]2CSCCC(=O)N3CN(CN(C3)C(=O)CCSC[C@H](NC(C)=O)C(=O)N[C@@H](CC(C)(C)C)C(=O)N[C@@H](CCC(=O)O)C(=O)N[C@@H](CCC(=O)O)C(=O)N[C@H](CCCCNC(=O)CCc3cn(CCOCCOCCOCCOCCOCCC(=O)N[C@H]4CSCCC(=O)N5CN6CN(C5)C(=O)CCSC[C@H](NC(=O)[C@@H](CC(=O)O)NC(=O)[C@H](Cc5cccc7ccccc57)NC(=O)[C@@H]5CCCN5C4=O)C(=O)N[C@@H](CCSC)C(=O)N[C@@H](CCCCNC(=N)N)C(=O)N[C@@H](CC(=O)O)C(=O)N[C@@H](Cc4c[nH]c5ccccc45)C(=O)N[C@@H](CO)C(=O)N[C@@H]([C@@H](C)O)C(=O)N4CCC[C@H]4C(=O)N4C[C@H](O)C[C@H]4C(=O)N[C@@H](Cc4c[nH]c5ccccc45)C(=O)N[C@H](C(N)=O)CSCCC6=O)nn3)C(=O)N3CCC[C@H]3C(=O)N[C@@H](Cc3ccc(O)cc3)C(=O)N2)C(=O)CCSC[C@@H](C(N)=O)NC1=O	rat	plasma	intravenous	2 mg/kg	–	1.7 h
[2H]C([2H])(c1cc(F)c(F)cc1F)n1c(=O)n(Cc2ncn(C)n2)c(=O)[nH]/c1=N\c1cc2cn(C)nc2cc1Cl	male Sprague-Dawley rat	plasma	intravenous	5 mg/kg	–	3.37 h
O=C(Nc1cccnn1)N1CCN([C@@H]2CCOc3cc(C(F)(F)F)ccc32)CC1	male Sprague-Dawley rat	plasma	oral	1 mg/kg	–	5.5 h
CSCC[C@H](NC(=O)COCCOCCNC(=O)COCCOCCNC(=O)CC[C@H](NC(=O)CCCCCCCCCCCCCCCCC(=O)O)C(=O)O)C(=O)N[C@H]1CSSC[C@@H](C(=O)NCC(=O)N[C@@H](CO)C(=O)NCC(=O)N[C@@H](CO)C(=O)N[C@@H](CC(=O)O)C(=O)N[C@@H](Cc2ccc(O)cc2)C(=O)N[C@@H](CCCCN)C(=O)N[C@@H](CC(=O)O)C(=O)N[C@@H](CC(=O)O)C(=O)N[C@@H](CC(=O)O)C(=O)N[C@@H](CC(=O)O)C(=O)N[C@@H](CCCCN)C(N)=O)NC(=O)[C@H](Cc2ccccc2)NC(=O)[C@@H]2CCCN2C(=O)[C@H](Cc2c[nH]c3ccccc23)NC(=O)[C@H](CC(C)C)NC(=O)[C@H](CCSC)NC(=O)[C@H](Cc2c[nH]cn2)NC(=O)[C@H](Cc2ccccc2)NC(=O)[C@H](Cc2c[nH]cn2)NC(=O)[C@H]([C@@H](C)O)NC(=O)[C@H](Cc2ccccc2)NC1=O	male Sprague-Dawley rat	plasma	intravenous	–	–	10.7 h
N=c1c2c(-c3ccccc3)c(-c3ccccc3)n(Cc3ccccc3)c2ncn1[C@H]1CC[C@H](O)CC1	male Sprague-Dawley rat	plasma	oral	2 mg/kg	single dose	8.9 h
CCN1CC2(CCN(CCc3cc(F)ccc3F)CC2)O[C@H](C)C1=O	Wistar rat	plasma	intraperitoneal	3 mg/kg	single dose	0.333 h
CCCC[C@@H]1NC(=O)[C@H](Cc2ccc(O)cc2)NC(=O)[C@@H]2CCCN2C(=O)[C@H](CC(=O)O)NC(=O)[C@H](C)NC(=O)[C@H](Cc2ccccc2)NC(=O)[C@@H]2CSCCC(=O)N3CN(CN(C3)C(=O)CCSC[C@H](NC(C)=O)C(=O)N[C@@H](CC(C)(C)C)C(=O)N3CCC[C@H]3C(=O)N[C@@H](CCC(=O)O)C(=O)N[C@H](CCCCNC(=O)CCc3cn(CCOCCOCCOCCN(CCOCCOCCOCCC(=O)N[C@H]4CSCCC(=O)N5CN6CN(C5)C(=O)CCSC[C@H](NC(=O)[C@@H](CC(=O)O)NC(=O)[C@H](Cc5cccc7ccccc57)NC(=O)[C@@H]5CCCN5C4=O)C(=O)N[C@@H](CCSC)C(=O)N[C@@H](CCCCNC(=N)N)C(=O)N[C@@H](CC(=O)O)C(=O)N[C@@H](Cc4c[nH]c5ccccc45)C(=O)N[C@@H](CO)C(=O)N[C@@H]([C@@H](C)O)C(=O)N4CCC[C@H]4C(=O)N4C[C@H](O)C[C@H]4C(=O)N[C@@H](Cc4c[nH]c5ccccc45)C(=O)N[C@H](C(N)=O)CSCCC6=O)CCOCCOCCOCCn4cc(CCC(=O)NCCCC[C@H]5NC(=O)[C@H](CCC(=O)O)NC(=O)[C@@H]6CCCN6C(=O)[C@H](CC(C)(C)C)NC(=O)[C@@H](NC(C)=O)CSCCC(=O)N6CN7CN(C6)C(=O)CCSC[C@H](NC(=O)[C@H](Cc6ccc(O)cc6)NC(=O)[C@@H]6CCCN6C5=O)C(=O)N[C@@H](Cc5ccccc5)C(=O)N[C@@H](C)C(=O)N[C@@H](CC(=O)O)C(=O)N5CCC[C@H]5C(=O)N[C@@H](Cc5ccc(O)cc5)C(=O)N[C@@H](CCCC)C(=O)N[C@H](C(N)=O)CSCCC7=O)nn4)nn3)C(=O)N3CCC[C@H]3C(=O)N[C@@H](Cc3ccc(O)cc3)C(=O)N2)C(=O)CCSC[C@@H](C(N)=O)NC1=O	rat	plasma	intravenous	2 mg/kg	–	3.1 h
O=C([O-])C(=O)[O-].[NH-][C@@H]1CCCC[C@H]1[NH-].[Pt+4] (relative stereo)	rat	plasma	intravenous	5 mg/kg	–	3.1 h
[2H]C([2H])([2H])n1cc2cc(Nc3nc(=O)n(Cc4ncn(C)n4)c(=O)n3Cc3cc(F)c(F)cc3F)c(Cl)cc2n1	male Sprague-Dawley rat	plasma	intravenous	5 mg/kg	–	3.68 h
Cl.Cl.O=C(CCN1CCCCC1)c1ccc(-c2ccc(C(=O)CCN3CCCCC3)cc2)cc1	Sprague-Dawley rat	plasma	intravenous	5 mg/kg	–	0.08 h
COc1ccc2c3c1O[C@H]1C[C@@H](OC(=O)c4ccccc4)C=C[C@@]31CCN(C)C2	rat	brain	intravenous	5 mg/kg	–	1.95 h
CCCCCn1cc(C(=O)Nc2cccc3ccccc23)c2ccccc21	male Long-Evans rat	plasma	intraperitoneal	3 mg/kg	–	11.6 h
